Screens from PubChem BioAssay.
NS3 helicase inh = blocks Hepatitis C virus NS3 helicase unwinding; hit rate 0.56% among 290,000; AID 1800; NS3 helicase DNA unwinding, Cy5 molecular beacon fluorescence; inhibition, % at 10.9 µM;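 active = inhibition above the mean of all tested compounds plus 3 SD, set per campaign, cut at about 35% in these data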;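 also: 0% = DMSO wells and 100% = thioflavine S control wells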
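Test system: hepatitis C virus NS3 helicase domain fragment enzyme. Also added: annealed dual-labelled DNA beacon duplex, ATP-started. Timing: 60 min unwinding reaction at 25 °C after ATP addition. Technique: Cy5 fluorescence. Measure: % inhibition of unwinding.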
PRMT1 inh = PRMT1 (human) inhibition, primary screen. Q99873. recombinant PRMT1, activity-based probe fluorescence polarization. inhibition, % at 2.79 µM. hit rate 1.3% among 370,000;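 active = inhibition above about 21% made by adding two undisclosed values, limit read from the data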
core dimer inh = HCV core protein dimerization inhibition. inhibition, % at 5 µM. hit rate 0.33% among 300,000. TR-FRET GST/Flag-core106 dimerization, 1536-well;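 active = inhibition above the mean of all tested compounds plus 3 SD, set per screening campaign, cut at about 45% in these data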
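Assay system: GST-tagged and Flag-tagged HCV core protein residues 1-106 / Times: compound-protein-antibody incubation 4 h at 22.5 °C / Signal: time-resolved FRET, ex 340 nm, em 617 and 671 nm / Evaluation: % inhibition based on acceptor/donor emission ratio / Benchmarks: wells lacking GST-core106 and wells with excess unlabelled core106 / Repeats: singlicate, one well per compound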
A3G deaminase = blocks human APOBEC3G single-stranded DNA deamination; Q9HC16; recombinant A3G, ssDNA deamination FAM/TAMRA fluorescence; inhibition, % at 20 µM; hit rate 0.28% among 330,000;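 active = inhibition of at least 40% at 20 µM, with no more than 30% in the related APOBEC3A deaminase screen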;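 also: plate controls were DMSO wells with A3G for no effect and wells lacking A3G enzyme for full effect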
ABHD5 PLIN5 PPI = ABHD5-PLIN5 protein interaction inhibition | Split G. princeps luciferase complementation, luminescence, 4 h | Q00G26+Q8WTS1 | inhibition, % at 4 µM | AID 602281 | hit rate 0.78% among 360,000;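 active = inhibition above the mean inhibition across every tested compound plus 3 SD, cut at about 22% in these data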;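 also: 0% = DMSO only wells and the 100% control is not disclosed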
Target sequence (Q00G26 whole entry, looked up): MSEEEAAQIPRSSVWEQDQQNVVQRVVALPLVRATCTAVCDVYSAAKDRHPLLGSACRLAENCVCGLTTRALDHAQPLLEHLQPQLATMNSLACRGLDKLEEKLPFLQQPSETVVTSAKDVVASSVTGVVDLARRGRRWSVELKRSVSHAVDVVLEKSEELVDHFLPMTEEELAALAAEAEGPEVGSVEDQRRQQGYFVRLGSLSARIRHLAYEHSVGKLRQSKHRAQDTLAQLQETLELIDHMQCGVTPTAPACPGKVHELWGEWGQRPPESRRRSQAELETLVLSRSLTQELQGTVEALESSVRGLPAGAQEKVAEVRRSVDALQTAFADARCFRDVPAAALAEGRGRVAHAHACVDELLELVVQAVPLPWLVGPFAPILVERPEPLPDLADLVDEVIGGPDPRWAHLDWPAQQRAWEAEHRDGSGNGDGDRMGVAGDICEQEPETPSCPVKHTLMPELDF
Target sequence (Q8WTS1 whole entry, looked up): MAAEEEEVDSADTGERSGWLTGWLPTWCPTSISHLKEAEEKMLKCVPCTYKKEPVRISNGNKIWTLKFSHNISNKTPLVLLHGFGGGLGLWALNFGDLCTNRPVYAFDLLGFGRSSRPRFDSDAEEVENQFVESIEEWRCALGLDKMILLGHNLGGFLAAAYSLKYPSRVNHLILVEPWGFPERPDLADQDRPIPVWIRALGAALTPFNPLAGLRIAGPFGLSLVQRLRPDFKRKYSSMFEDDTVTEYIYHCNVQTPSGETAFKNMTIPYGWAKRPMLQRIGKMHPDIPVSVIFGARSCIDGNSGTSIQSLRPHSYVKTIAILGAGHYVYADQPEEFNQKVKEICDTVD
APOBEC3A inh = human APOBEC3A DNA deaminase inhibition; inhibition, % at 20 µM; P31941; hit rate 0.41% among 330,000; recombinant A3A, FAM/TAMRA ssDNA deamination fluorescence;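 active = at least 40% inhibition at 20 µM here, with at most 30% in a related deaminase screen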;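 also: plate controls were A3A with DMSO for no effect and wells lacking A3A enzyme for full effect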
PRMT1 inh conf = confirmation of human PRMT1 inhibitors; shares compounds with PRMT1 inh; recombinant His-PRMT1, activity-based probe fluorescence polarization; inhibition, % at 2.79 µM; hit rate 42% among 3,300; AID 687036;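 active = mean inhibition across replicates above the hit cutoff derived for the earlier primary screen, cut at about 22% in these data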
The depositor's hits bear a star; . = not tested or not shown. Only some compounds are listed: those with a hit (about 2.9% of all), similar ones and a draw of the others.

SMILES	NS3 helicase inh	PRMT1 inh	core dimer inh	A3G deaminase	ABHD5 PLIN5 PPI	APOBEC3A inh	PRMT1 inh conf
O=C(CSc1ncn(-c2ccccc2)n1)Nc1ccc2c(c1)OCCO2	-6	1	-2	-6	-4	-6	.
S=c1[nH]nc(-c2cc(-c3ccco3)[nH]n2)n1-c1ccccc1Cl	29	41*	2	78	2	41	12
Cc1ccccc1N1CCN(Cc2ccc([N+](=O)[O-])o2)CC1	-6	0	3	-3	3	-3	.
O=C1CCCN1CCC1CCN(C2CC(=O)N(Cc3ccc(N4CCCC4=O)cc3)C2=O)CC1 (centres undefined)	4	93*	6	-2	17	-1	7
CCc1ccccc1N1CSC2=C(C#N)C(c3ccccc3F)CC(=O)N2C1 (centres undefined)	23	54*	-11	26	-6	-4	42*
Brc1ccc(C2=CSC3=NCCN23)cc1	-2	30*	11	-7	-8	-2	12
COc1cccc(C(=O)NC2C(=O)N3C(C(=O)O)=C(COC(C)=O)CSC23)c1 (centres undefined)	.	29*	.	-8	20	-1	34*
O=C1/C(=C\c2cccc(O)c2)SC(=S)N1Cc1ccccc1	26	3	-3	-5	-5	-4	.
O=C(CSc1ccc(-c2ccco2)nn1)NCc1ccccc1	9	41*	7	-3	2	6	16
O=C(O)CCCN1C(=O)/C(=C\c2ccc(-c3nc4ccccc4s3)o2)SC1=S	12	49*	12	1	-5	6	12
O=C(CCN1Cc2ccccc2C1)c1ccc2c(c1)OCCO2	-15	26*	7	-9	16	-3	22*
Cn1c(=O)c(C(=O)COC(=O)c2cc(C3CC3)nc3ccccc23)c(N)n(Cc2ccccc2)c1=O	-8	-2	-4	-3	.	-2	.
CCN1CC=C2C(C1)C(c1ccc(Cl)s1)C(C#N)=C(N)C2(C#N)C#N (centres undefined)	10	30*	0	.	-8	.	36*
COc1ccc(N2CCCN(CC(=O)Nc3ccccc3C)CC2)cc1	.	3	.	.	.	.	.
O=C(c1sc2cc(Cl)ccc2c1Cl)N1CCN(CCc2ccccn2)CC1	-16	0	1	0	-1	1	.
COc1ccc(C(=O)/C=C/c2ccc(O)cc2)cc1	4	5	-6	-17	5	-3	.
CCOC(=O)c1c(-c2ccc(C)o2)csc1NC(=S)NC(=O)c1cccs1	11	1	13	-6	6	-3	.
CC(=NNC(=S)N1CC2CCC(CC2)C1)c1ccccn1	.	37*	.	.	-9	.	-3
CN(C)c1nc(N)nc(-c2cccnc2)n1	2	-4	3	-9	2	-3	.
Oc1c(Br)cc(/C=N/n2c(-c3ccccc3)n[nH]c2=S)cc1Br	25	-6	.	33	-3	1	.
CCN1CCN(C(=S)c2ccc(SC)cc2)CC1	-2	32*	-1	0	-1	-1	19
O=C(CSc1nc2[nH]c(=O)cc(O)c2s1)Nc1nccs1	.	25*	.	5	-14	6	0
COc1ccc(C(=O)c2[nH]c(N)c(C(=O)NCCc3c[nH]c4ccccc34)c2-c2ccc(Br)cc2)cc1	.	3	.	.	-6	.	.
Cc1ccc(C2c3sc(=O)[nH]c3SC3C4CC(C5C(=O)N(C(C)C(=O)O)C(=O)C45)C23)cc1 (centres undefined)	35	59*	-2	-4	6	-2	20
CCc1ccc(C2=NNC(=Nc3c(C)n(C)n(-c4ccccc4)c3=O)SC2)cc1	-1	10	10	-7	-10	-1	.
SMILES	NS3 helicase inh	PRMT1 inh	core dimer inh	A3G deaminase	ABHD5 PLIN5 PPI	APOBEC3A inh	PRMT1 inh conf
O=C(C[n+]1cc(-c2ccc(F)cc2)n2c1CCC2)Nc1nc(-c2ccccc2)cs1	-88	1	-8	-9	16	0	.
CC1=NOC(=O)/C1=C\c1ccc(-c2ccc(Cl)c(C(=O)O)c2)o1	18	10	.	39	9	57	.
CCSc1nc(-c2ccco2)ccc1C#N	22	31*	24	-2	16	1	18
COc1ccc(C2=CSC3=C(C(=O)c4cccc(S(=O)(=O)N(C)C)c4)CCN23)cc1	7	28*	5	-4	4	-1	27*
COc1ccccc1NC(=O)CSc1nncs1	.	3	.	-6	-1	-3	.
COc1ccc(CNC(=O)CSc2nc3[nH]ncc3c(=O)n2-c2ccccc2Br)cc1	-7	.	1	-5	.	0	.
O=C1C2CC=C(Cl)CC2C(=O)N1CCc1c[nH]c2ccccc12 (centres undefined)	-1	1	6	2	-6	-3	.
N#CC1=C(N)SC(N)=C(C#N)C1C1C=CCCC1 (centres undefined)	9	36*	9	-2	-12	2	2
CN(C)CCC(=O)c1ccc2c(c1)OCO2	-6	36*	-1	-5	7	-6	18
O=C(O)c1ccc(NS(=O)(=O)c2ccc3c(c2)C2C=CCC2C(c2ccccc2F)N3)cc1 (centres undefined)	1	47*	.	-1	2	5	13
Nc1nc(Sc2ccc(C(F)(F)F)cc2[N+](=O)[O-])n[nH]1	2	0	-4	-7	2	-5	.
C[C@@H]1COc2cccc(N3CCN(Cc4ccccc4F)CC3)c2S(=O)(=O)N1	.	6	.	.	9	.	.
c1ccc2c(c1)[nH]c1nc(SCCN3CCOCC3)nnc12	1	30*	1	-3	-2	-1	3
Oc1ccc2ccccc2c1CNc1cnc2ccccc2c1	2	43*	-6	-2	22*	-6	29*
COC(=O)c1cc(-c2ccc(C)o2)nc2ccccc12	3	42*	14	9	6	8	24*
O=c1ccn([C@@H]2O[C@H](CNCc3ccccc3OCc3ccc(Cl)cc3Cl)[C@@H](O)[C@H]2O)c(=O)[nH]1	.	-1	.	.	-7	.	.
CCOC(=O)c1c(NC(=S)Nc2ccccc2)sc2c1CCN(CC)C2	-12	28*	-14	-9	-3	-6	11
